Measurements from ChEMBL document CHEMBL1122220, “Synthesis and antiallergic activity of some acidic derivatives of 4H-pyrimido[2,1-b]benzazol-4-ones” (1983).
Calls of active or inactive are those of the source. The rule behind the calls is not given here.

Columns and labels:
Rattus norvegicus [1] = organism: Rattus norvegicus; test: Minimum effective dose (MED) perorally in passive cutaneous anaphylaxis (PCA) model for 50% inhibition in Sprague-Dawley rat; type: functional; conditions: po, read-out: MED
Outline: (§1)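 Sprague-Dawley rat passive cutaneous anaphylaxis with oral dosing of a Klucel suspension at 10, 5 and/or 2.5 mg/kg, six animals per dose. MED po is the lowest dose producing >50% inhibition at p ≤ 0.05 (Student's t test).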

Rattus norvegicus [2] = test: Minimum effective dose (MED) intraperitoneally in passive cutaneous anaphylaxis (PCA) model for 50% inhibition in Sprague-Dawley rat; type: functional; conditions: ip, read-out: MED
Outline: (§2)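 Rat passive cutaneous anaphylaxis in Sprague-Dawley rats. Compounds given ip as a Klucel suspension at 5, 1.25 and/or 0.31 mg/kg (some at 10, 2.5 and 0.63 mg/kg ip), six animals per dose. MED is the lowest dose giving >50% inhibition with p ≤ 0.05 (Student's t test). Where data sufficed, ID50 with 95% confidence range was derived from experiments of six animals each.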

Rattus norvegicus [3] = test: Concentration of compound intraperitoneally in passive cutaneous anaphylaxis (PCA) model for 50% inhibition in Sprague-Dawley rat; type: functional; conditions: ip, read-out: ID50 (the source's name); outline: as §2
Rattus norvegicus [4] = organism: Rattus norvegicus; test: Concentration of compound perorally in passive cutaneous anaphylaxis (PCA) model for 50% inhibition in Sprague-Dawley rat; IN-Ineffective; type: functional, organism-based; outline: as §1

Row | Compound | minimal effective dose (Rattus norvegicus [1]) [mg/kg] | minimal effective dose (Rattus norvegicus [2]) [mg/kg] | ED50 (Rattus norvegicus [3]) [mg/kg] | ID50 (Rattus norvegicus [4])
1 | O=c1cc(-c2nn[nH]n2)nc2sc3ccccc3n12 | > 10 | 5 | – | –
2 | O=c1c(-c2nnn[nH]2)cnc2oc3ccccc3n12 | 5 | 1.25 | – | –
3 | Cn1c2ccccc2n2c(=O)c(C(=O)Nc3nn[nH]n3)cnc12 | > 10 | 0.31 | – | –
4 | Cn1c2ccccc2n2c(=O)cc(-c3nn[nH]n3)nc12 | – | 5 | – | –
5 | O=C([O-])c1cc(=O)c2c(OCC(O)COc3cccc4oc(C(=O)[O-])cc(=O)c34)cccc2o1.[Na+].[Na+] [CROMOLYN SODIUM] | – | – | 2.6 | inactive
6 | O=C(O)c1cc(=O)n2c(n1)sc1ccccc12 | > 10 | > 5 | – | –
7 | O=C(Nc1nn[nH]n1)c1cc(=O)n2c(n1)sc1ccccc12 | > 10 | 1.25 | – | –
8 | O=C(Nc1nn[nH]n1)c1cnc2sc3ccccc3n2c1=O | > 10 | 1.25 | – | –
9 | O=C(O)c1cc(=O)n2c(n1)oc1ccccc12 | > 10 | 5 | – | –
10 | Cn1c2ccccc2n2c(=O)c(C(=O)O)cnc12 | > 10 | 0.63 | – | –
11 | O=c1c(-c2nnn[nH]2)cnc2sc3ccccc3n12 | > 10 | 1.25 | – | –
12 | O=C(O)c1cnc2sc3ccccc3n2c1=O | > 10 | > 5 | – | –
13 | O=C(Nc1nn[nH]n1)c1cnc2oc3ccccc3n2c1=O | 10 | 1.25 | – | –
14 | Cn1c2ccccc2n2c(=O)cc(C(=O)O)nc12 | > 10 | > 5 | – | –
15 | Cn1c2ccccc2n2c(=O)c(-c3nnn[nH]3)cnc12 | 2.5 | 0.31 | – | –
16 | O=c1cc(-c2nn[nH]n2)nc2oc3ccccc3n12 | > 10 | 1.25 | – | –
17 | O=C(O)c1cnc2oc3ccccc3n2c1=O | > 10 | > 5 | – | –
18 | Cn1c2ccccc2n2c(=O)cc(C(=O)Nc3nn[nH]n3)nc12 | 10 | 1.25 | – | –
19 | O=C(Nc1nn[nH]n1)c1cc(=O)n2c(n1)oc1ccccc12 | > 10 | 1.25 | – | –
